{
  "source": "ChEMBL document CHEMBL1140384",
  "about": "“Synthesis and structure-activity relationships of suramin-derived P2Y11 receptor antagonists with nanomolar potency” (J Med Chem, 2005)",
  "key": {"P2X purinoceptor 3": {"biological_target": "T1, P2X purinoceptor 3 (Rattus norvegicus, UniProt P49654)", "T1 sequence (P49654 whole entry)": "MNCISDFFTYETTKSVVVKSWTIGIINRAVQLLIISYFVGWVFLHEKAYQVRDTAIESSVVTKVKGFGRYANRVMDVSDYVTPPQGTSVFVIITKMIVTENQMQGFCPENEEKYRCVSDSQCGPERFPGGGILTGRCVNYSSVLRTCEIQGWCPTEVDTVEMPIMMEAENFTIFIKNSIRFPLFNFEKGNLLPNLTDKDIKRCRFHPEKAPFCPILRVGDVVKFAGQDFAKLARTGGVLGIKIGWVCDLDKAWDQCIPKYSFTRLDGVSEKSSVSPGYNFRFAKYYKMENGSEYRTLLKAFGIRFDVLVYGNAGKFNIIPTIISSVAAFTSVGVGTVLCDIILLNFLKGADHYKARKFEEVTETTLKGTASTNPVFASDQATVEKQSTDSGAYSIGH", "test": "Inhibitory concentration against rat P2X purinoceptor 3 expressed in Xenopus laevis oocytes", "format": "functional, cell-based, Oocyte", "summary_of_the_method": "(§1)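 Two-electrode voltage clamp on Xenopus laevis oocytes expressing recombinant rat or human P2X subtypes, recording receptor-mediated currents. IC50 values came from nonlinear least-squares Hill fits to pooled concentration-inhibition data; mean ± SEM from at least three experiments.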"}, "P2X purinoceptor 7": {"biological_target": "T2, P2X purinoceptor 7 (Rattus norvegicus, UniProt Q64663)", "T2 sequence (Q64663 whole entry)": "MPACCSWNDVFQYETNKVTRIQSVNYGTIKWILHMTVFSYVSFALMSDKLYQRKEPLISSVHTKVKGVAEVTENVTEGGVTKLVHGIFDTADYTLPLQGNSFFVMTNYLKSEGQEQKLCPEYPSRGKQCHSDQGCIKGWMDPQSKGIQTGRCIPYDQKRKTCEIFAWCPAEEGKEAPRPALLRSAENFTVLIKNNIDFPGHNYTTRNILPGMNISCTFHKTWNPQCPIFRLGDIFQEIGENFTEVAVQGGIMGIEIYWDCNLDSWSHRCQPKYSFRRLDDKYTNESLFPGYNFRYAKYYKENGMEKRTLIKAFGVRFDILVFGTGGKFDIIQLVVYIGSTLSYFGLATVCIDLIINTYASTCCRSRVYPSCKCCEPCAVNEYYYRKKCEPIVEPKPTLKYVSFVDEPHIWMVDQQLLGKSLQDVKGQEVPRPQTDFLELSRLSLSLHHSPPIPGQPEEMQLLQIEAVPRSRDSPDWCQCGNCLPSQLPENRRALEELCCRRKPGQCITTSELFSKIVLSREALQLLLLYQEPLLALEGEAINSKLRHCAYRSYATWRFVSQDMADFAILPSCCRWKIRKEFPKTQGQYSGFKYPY", "test": "Inhibitory concentration against rat P2X purinoceptor 7 expressed in Xenopus laevis oocytes", "format": "functional, cell-based, Oocyte", "summary_of_the_method": "as §1"}, "P2Y purinoceptor 1": {"biological_target": "P2Y purinoceptor 1 (Homo sapiens, UniProt P47900)", "sequence (P47900 whole entry)": "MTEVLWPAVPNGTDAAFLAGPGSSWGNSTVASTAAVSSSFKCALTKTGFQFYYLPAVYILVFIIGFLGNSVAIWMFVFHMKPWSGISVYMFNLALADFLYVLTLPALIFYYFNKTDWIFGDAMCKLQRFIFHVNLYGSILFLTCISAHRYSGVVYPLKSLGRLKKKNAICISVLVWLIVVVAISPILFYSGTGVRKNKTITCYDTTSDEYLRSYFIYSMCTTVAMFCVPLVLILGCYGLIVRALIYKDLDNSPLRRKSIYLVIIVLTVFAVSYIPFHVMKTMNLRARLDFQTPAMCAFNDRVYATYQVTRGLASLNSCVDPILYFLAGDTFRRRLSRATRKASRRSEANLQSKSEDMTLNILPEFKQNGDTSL", "test": "Percent inhibition of agonist-induced calcium mobilization at P2Y purinoceptor 1 recombinantly expressed in human HEK293 cells at 100 uM dose", "format": "functional, cell-based", "details": "in the assay text read “native in” for “recombinantly expressed in”", "summary_of_the_method": "(§2)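 Single 100 µM antagonist dose, preincubated 30 min at 37 °C, in a Ca2+ fluorescence assay (Oregon Green 488 BAPTA-1/AM). Agonists: 31.6 nM 2-MeSADP for native P2Y1 and 3.16 µM UTP for native P2Y2, both in HEK293 cells; 1 µM ATPγS for recombinant P2Y11 in 1321N1 cells. Response expressed as % of agonist control; mean ± SEM, n ≥ 3.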"}, "P2Y purinoceptor 2": {"biological_target": "P2Y purinoceptor 2 (Homo sapiens, UniProt P41231)", "sequence (P41231 whole entry)": "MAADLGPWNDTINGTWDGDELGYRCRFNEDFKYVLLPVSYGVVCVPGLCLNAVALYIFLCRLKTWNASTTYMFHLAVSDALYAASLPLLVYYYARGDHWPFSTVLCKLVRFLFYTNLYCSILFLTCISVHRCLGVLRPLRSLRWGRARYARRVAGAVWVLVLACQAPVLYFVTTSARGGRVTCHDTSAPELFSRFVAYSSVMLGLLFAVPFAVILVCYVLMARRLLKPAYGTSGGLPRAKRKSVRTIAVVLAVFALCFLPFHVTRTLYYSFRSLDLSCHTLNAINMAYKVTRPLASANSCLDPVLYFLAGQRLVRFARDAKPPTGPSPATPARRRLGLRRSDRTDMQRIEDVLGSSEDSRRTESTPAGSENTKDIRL", "test": "Percent inhibition of agonist-induced calcium mobilization at P2Y purinoceptor 2 recombinantly expressed in human HEK293 cells at 100 uM dose", "format": "functional, cell-based", "details": "in the assay text read “native in” for “recombinantly expressed in”", "summary_of_the_method": "as §2"}},
  "data": [
    {"smiles": "O=C(Nc1cccc(C(=O)Nc2cc(C(=O)Nc3ccc(S(=O)(=O)O)c4cc(S(=O)(=O)O)cc(S(=O)(=O)O)c34)ccc2F)c1)Nc1cccc(C(=O)Nc2cc(C(=O)Nc3ccc(S(=O)(=O)O)c4cc(S(=O)(=O)O)cc(S(=O)(=O)O)c34)ccc2F)c1", "values": [
      {"measurement": "IC50", "setting": "P2X purinoceptor 3", "value": 776, "unit": "nM"},
      {"measurement": "IC50", "setting": "P2X purinoceptor 7", "value": "> 3.16", "unit": "µM"},
      {"measurement": "inhibition", "setting": "P2Y purinoceptor 1", "value": 63.3, "unit": "%"},
      {"measurement": "inhibition", "setting": "P2Y purinoceptor 2", "value": 42.8, "unit": "%"}
    ]}
  ]
}
